Measurements gathered from unrelated publications.
Each line is one published result; the experiments were not run side by side.
Matrix: plasma

Structure (SMILES)	test system	conditions	half-life
COc1ccc([C@@H]2CN(C(=O)[C@@H](O)CO)C[C@@]2(C)[C@@H](C)O)cc1OC1CN(c2ccc(C)cn2)C1	human	oral, 0.1 mg, single dose, healthy volunteers	584 min
CO[C@@H]1[C@H](OC(=O)N2CC(CCN3CCOCC3)C2)CC[C@]2(CO2)[C@H]1[C@@]1(C)O[C@@H]1CC=C(C)C	human	subcutaneous, 1.2 mg, single dose, healthy volunteers	43.2 min
COCCOc1cnc2ccn([C@H](C)c3nnc4c(F)cc(-c5cnn(C)c5)cn34)c(=O)c2c1	human	oral, 150 mg, multiple doses, once daily, patients	594 min
NS(=O)(=O)NCCNc1nonc1C(=NO)Nc1ccc(F)c(Br)c1	human	oral, 600 mg, multiple doses, twice daily, steady state, patients	198 min
COc1cc(C(=O)NC2CCN(C)CC2)c(F)cc1Nc1ncc(C(F)(F)F)c(Oc2cccc3c2C(=O)N(C)C3)n1	human	oral, 50 mg, multiple doses, once daily, patients	1290 min
Cn1cc(-c2ccc(S(=O)(=O)[C@@H]3C[C@@H](C(=O)NC4(C#N)CC4)N(C(=O)C4(C(F)(F)F)CC4)C3)c(C(F)(F)F)c2)cn1	human	oral, 30 mg, single dose, fasted, healthy volunteers	612 min
CC(C)[C@](O)(c1ccc2cc(OC(F)F)c(OC(F)F)cc2c1)c1c[nH]nn1	female human	oral, 750 mg, single dose	408 min
C#C[C@]1(COP(=O)(O)OP(=O)(O)OP(=O)(O)O)O[C@@H](n2cnc3c(N)nc(F)nc32)C[C@@H]1O	human	oral, 400 mg, single dose	8580 min
CC(C)n1cc(C#N)c2cc(-n3cc(C(=O)O)cn3)ccc21	human	oral, 200 mg, single dose, fasted, healthy volunteers	798 min
CC(C)(Sc1ccncc1-c1ccc(C#N)c2ccccc12)C(=O)O	male human	oral, 20 mg, single dose, fasted, healthy volunteers	654 min
CO[C@H]1/C=C\C=C(/C)C(=O)NC2=CC(=O)C(NCCN(C)C)=C(C[C@@H](C)C[C@H](OC)[C@H](O)[C@@H](C)/C=C(\C)[C@@H]1OC(N)=O)C2=O	human	intravenous, patients, infusion	1340 min
c1cnc2ccc(Nc3nc(NC4CC4)c4nc[nH]c4n3)cc2c1	human	oral, 200 mg/m², patients	126 min
CO[C@H]1CC[C@H](N2C(=O)CNc3ncc(-c4ccc(C(C)(C)O)nc4)nc32)CC1	human	oral, 60 mg, patients	338 min
CCNCCCNC/C=C\CNCCCNCC	human	intravenous, 200 mg, patients, infusion	8.4 min
C[C@@H](Nc1cc(F)cc(F)c1)c1cc(C(=O)N(C)C)cc2c(=O)cc(N3CCOCC3)oc12	human	oral, 120 mg, single dose, patients	200 min
CC(C)(O)c1ccccc1-c1ccc2[nH]c(/C=C/c3ccc(C(F)(F)F)cc3)nc2c1	male human	oral, 225 mg, single dose, fasted, healthy volunteers	5150 min
